Results taken from ChEMBL document CHEMBL1275566, “MexCD-OprJ multidrug efflux system of Pseudomonas aeruginosa: involvement in chlorhexidine resistance and induction by membrane-damaging agents dependent upon the AlgU stress response sigma factor” (2008).
Converted amounts (≈) assume the structure as drawn. The source made the active and inactive calls. The calls are words filed in the database; no cut-off is given here.

Legend:
[1] = test system: Pseudomonas aeruginosa; experiment: Induction of mexCD-oprJ expression in Pseudomonas aeruginosa PAO1 K767 at 3 ug/ml after 2.5 hrs by semiquantitative RT-PCR; assay type: functional, organism-based
[2] = test system: Pseudomonas aeruginosa; experiment: Induction of PmexCD-oprJ-lacZ expression in AlgU-negative Pseudomonas aeruginosa K2901 at 3.1 ug/ml by beta-galactosidase reporter assay; assay type: functional, organism-based
[3] = test system: Pseudomonas aeruginosa; experiment: Antimicrobial activity against CDJ-positive and AlgU-negative Pseudomonas aeruginosa K2897; assay type: functional
Procedure, shortened: (§1)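 Broth susceptibility testing of P. aeruginosa strains in LB at 37°C. Strains are defined by mexCD-oprJ status (CDJ+ means present and CHX-inducible but not expressed untreated; CDJ− means deleted) and by algU status.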

[4] = test system: Pseudomonas aeruginosa; experiment: Induction of PmexCD-oprJ-lacZ expression in Pseudomonas aeruginosa K2899 at 3.1 ug/ml by beta-galactosidase reporter assay; assay type: functional, organism-based
[5] = test system: Pseudomonas aeruginosa; experiment: Induction of PmexCD-oprJ-lacZ expression in Pseudomonas aeruginosa K2899 at 16 ug/ml by beta-galactosidase reporter assay; assay type: functional, organism-based
[6] = test system: Pseudomonas aeruginosa; experiment: Antimicrobial activity against CDJ -positive Pseudomonas aeruginosa K2889; assay type: functional; procedure, shortened: as §1
[7] = test system: Pseudomonas aeruginosa; experiment: Antimicrobial activity against CDJ and AlgU-negative Pseudomonas aeruginosa K2898; assay type: functional; procedure, shortened: as §1
[8] = test system: Pseudomonas aeruginosa; experiment: Induction of mexCD-oprJ expression in mexB and mexXY deficient and AlgU-positive Pseudomonas aeruginosa K1542 at 2.5 ug/ml by semiquantitative RT-PCR; assay type: functional, organism-based
[9] = test system: Pseudomonas aeruginosa; experiment: Antimicrobial activity against NfxB- and AlgU-negative Pseudomonas aeruginosa K2895; assay type: functional
[10] = test system: Pseudomonas aeruginosa; experiment: Antimicrobial activity against CDJ-positive and AlgU-negative Pseudomonas aeruginosa K2443; assay type: functional
[11] = test system: Pseudomonas aeruginosa; experiment: Induction of PmexCD-oprJ-lacZ expression in Pseudomonas aeruginosa K2899 at 1.25 ug/ml by beta-galactosidase reporter assay; assay type: functional, organism-based
[12] = test system: Pseudomonas aeruginosa; experiment: Antimicrobial activity against CDJ-negative and AlgU-positive Pseudomonas aeruginosa K2896; assay type: functional
[13] = test system: Pseudomonas aeruginosa; experiment: Antimicrobial activity against NfxB-and AglU-negative Pseudomonas aeruginosa K2895 harboring plasmid pMMB206 carrying AlgU gene; assay type: functional
[14] = test system: Pseudomonas aeruginosa; experiment: Induction of mexCD-oprJ expression in Pseudomonas aeruginosa PAO1 K767 at 2.5 ug/ml after 2.5 hrs by semiquantitative RT-PCR; assay type: functional, organism-based
[15] = test system: Pseudomonas aeruginosa; experiment: Antimicrobial activity against CDJ-positive and AlgU-negative Pseudomonas aeruginosa K2443 harboring plasmid pMMB206; assay type: functional
[16] = test system: Pseudomonas aeruginosa; experiment: Induction of PmexCD-oprJ-lacZ expression in AlgU-negative Pseudomonas aeruginosa K2901 at 15 ug/ml by beta-galactosidase reporter assay; assay type: functional, organism-based
[17] = test system: Pseudomonas aeruginosa; experiment: Induction of PmexCD-oprJ-lacZ expression in AlgU-negative Pseudomonas aeruginosa K2901 at 8 ug/ml by beta-galactosidase reporter assay; assay type: functional, organism-based
[18] = test system: Pseudomonas aeruginosa; experiment: Induction of mexCD-oprJ expression in Pseudomonas aeruginosa K2895 harboring plasmid pMMB206 carrying AlgU gene; assay type: functional, organism-based
[19] = test system: Pseudomonas aeruginosa; experiment: Induction of mexCD-oprJ expression in mexB and mexXY deficient and AlgU-negative Pseudomonas aeruginosa K2897 at 0.33 ug/ml by semiquantitative RT-PCR; assay type: functional, organism-based
[20] = test system: Pseudomonas aeruginosa; experiment: Induction of mexCD-oprJ expression in AlgU and NfxB-positive Pseudomonas aeruginosa K767; assay type: functional, organism-based
[21] = test system: Pseudomonas aeruginosa; experiment: Antimicrobial activity against CDJ-positive and AlgU-negative Pseudomonas aeruginosa K2443 harboring plasmid pMMB206 carrying AlgU gene; assay type: functional
[22] = test system: Pseudomonas aeruginosa; experiment: Antimicrobial activity against CDJ-negative and AlgU-positive Pseudomonas aeruginosa K1521; assay type: functional; procedure, shortened: as §1
[23] = test system: Pseudomonas aeruginosa; experiment: Antimicrobial activity against CDJ -negative Pseudomonas aeruginosa K2891; assay type: functional
[24] = test system: Pseudomonas aeruginosa; experiment: Induction of mexCD-oprJ expression in Pseudomonas aeruginosa K2895 harboring plasmid pMMB206; assay type: functional, organism-based
[25] = test system: Pseudomonas aeruginosa; experiment: Induction of PmexCD-oprJ-lacZ expression in AlgU-negative Pseudomonas aeruginosa K2901 at 0.125 ug/ml by beta-galactosidase reporter assay; assay type: functional, organism-based
[26] = test system: Pseudomonas aeruginosa; experiment: Antimicrobial activity against NfxB-negative and AlgU-positive Pseudomonas aeruginosa K1536; assay type: functional
[27] = test system: Pseudomonas aeruginosa; experiment: Induction of PmexCD-oprJ-lacZ expression in AlgU-negative Pseudomonas aeruginosa K2901 at 0.16 ug/ml by beta-galactosidase reporter assay; assay type: functional, organism-based
[28] = test system: Pseudomonas aeruginosa; experiment: Induction of PmexCD-oprJ-lacZ expression in Pseudomonas aeruginosa K2899 at 8 ug/ml by beta-galactosidase reporter assay; assay type: functional, organism-based
[29] = test system: Pseudomonas aeruginosa; experiment: Induction of PmexCD-oprJ-lacZ expression in AlgU-negative Pseudomonas aeruginosa K2901 at 11.6 ug/ml by beta-galactosidase reporter assay; assay type: functional, organism-based
[30] = test system: Pseudomonas aeruginosa; experiment: Induction of PmexCD-oprJ-lacZ expression in Pseudomonas aeruginosa K2899 at 11.6 ug/ml by beta-galactosidase reporter assay; assay type: functional, organism-based
[31] = test system: Pseudomonas aeruginosa; experiment: Induction of PmexCD-oprJ-lacZ expression in AlgU-negative Pseudomonas aeruginosa K2901 at 16 ug/ml by beta-galactosidase reporter assay; assay type: functional, organism-based
[32] = test system: Pseudomonas aeruginosa; experiment: Induction of PmexCD-oprJ-lacZ expression in Pseudomonas aeruginosa K2899 at 15 ug/ml by beta-galactosidase reporter assay; assay type: functional, organism-based
[33] = test system: Pseudomonas aeruginosa; experiment: Induction of mexCD-oprJ expression in AlgU-positive and NfxB-negative Pseudomonas aeruginosa K1536; assay type: functional, organism-based
[34] = test system: Pseudomonas aeruginosa; experiment: Antimicrobial activity against CDJ and AlgU-positive Pseudomonas aeruginosa K1542; assay type: functional
[35] = test system: Pseudomonas aeruginosa; experiment: Induction of mexCD-oprJ expression in AlgU-negative and NfxB-negative Pseudomonas aeruginosa K2895
[36] = test system: Pseudomonas aeruginosa; experiment: Induction of PmexCD-oprJ-lacZ expression in Pseudomonas aeruginosa K2899 at 0.125 ug/ml by beta-galactosidase reporter assay; assay type: functional, organism-based
[37] = test system: Pseudomonas aeruginosa; experiment: Antimicrobial activity against CDJ and AlgU-positive Pseudomonas aeruginosa K767; assay type: functional
[38] = test system: Pseudomonas aeruginosa; experiment: Antimicrobial activity against NfxB- and AlgU-negative Pseudomonas aeruginosa K2895 harboring plasmid pMMB206; assay type: functional
[39] = test system: Pseudomonas aeruginosa; experiment: Induction of mexCD-oprJ expression in Pseudomonas aeruginosa PAO1 K767 at 100 ug/ml after 2.5 hrs by semiquantitative RT-PCR; assay type: functional, organism-based

## CCCCC(CC)CNC(=N)NC(=N)NCCCCCCNC(=N)NC(=N)NCC(CC)CCCC (centres undefined)
[1]
  Activity: Active

## N=C(NCCCCCCNC(=N)NC(=N)Nc1ccc(Cl)cc1)NC(=N)Nc1ccc(Cl)cc1 [CHLORHEXIDINE]
[2]
  Activity: Active
[3]
  MIC: 1.25 mg/L (≈ 2.47 µM)
[4]
  Activity: Active
[5]
  Activity: Active
[6]
  MIC: > 50 mg/L
[7]
  MIC: 0.625 mg/L (≈ 1.24 µM)
[8]
  Activity: Active
[9]
  MIC: 2.5 mg/L (≈ 4.95 µM)
[10]
  MIC: 2.5 mg/L (≈ 4.95 µM)
[11]
  Activity: Active
[12]
  MIC: 2.5 mg/L (≈ 4.95 µM)
[13]
  MIC: 20 mg/L (≈ 39.6 µM)
[14]
  Activity: Active
[15]
  MIC: 2.5 mg/L (≈ 4.95 µM)
[16]
  Activity: Active
[17]
  Activity: Active
[18]
  Activity: Active
[19]
  Activity: Active
[20]
  Activity: Active
[21]
  MIC: 10 mg/L (≈ 19.8 µM)
[22]
  MIC: 5 mg/L (≈ 9.89 µM)
[23]
  MIC: 10 mg/L (≈ 19.8 µM)
[24]
  Activity: Active
[25]
  Activity: Active
[26]
  MIC: 20 mg/L (≈ 39.6 µM)
[27]
  Activity: Active
[28]
  Activity: Active
[29]
  Activity: Active
[30]
  Activity: Active
[31]
  Activity: Active
[32]
  Activity: Active
[33]
  Activity: Active
[34]
  MIC: 10 mg/L (≈ 19.8 µM)
[35]
  Activity: Active
[36]
  Activity: Active
[37]
  MIC: 10 mg/L (≈ 19.8 µM)
[38]
  MIC: 2.5 mg/L (≈ 4.95 µM)

## CETRIMIDE
[39]
  Activity: Active
